Series [1] deals with T1, Amine oxidase [flavin-containing] B (Homo sapiens, UniProt P27338).
T1 sequence (P27338 whole entry): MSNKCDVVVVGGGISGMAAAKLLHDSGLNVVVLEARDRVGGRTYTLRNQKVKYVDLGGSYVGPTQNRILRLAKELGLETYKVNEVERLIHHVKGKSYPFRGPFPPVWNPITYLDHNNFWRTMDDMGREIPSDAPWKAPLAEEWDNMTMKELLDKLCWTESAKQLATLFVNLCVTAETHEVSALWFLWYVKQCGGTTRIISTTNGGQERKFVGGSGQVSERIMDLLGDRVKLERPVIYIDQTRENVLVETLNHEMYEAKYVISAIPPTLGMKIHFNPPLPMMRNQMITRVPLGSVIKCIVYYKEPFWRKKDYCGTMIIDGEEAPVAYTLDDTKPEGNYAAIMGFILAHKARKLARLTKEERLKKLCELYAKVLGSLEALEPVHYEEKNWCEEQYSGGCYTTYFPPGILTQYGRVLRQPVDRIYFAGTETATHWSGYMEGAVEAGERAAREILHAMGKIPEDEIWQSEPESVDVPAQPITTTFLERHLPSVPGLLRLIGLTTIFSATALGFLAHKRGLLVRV
The series is described as follows: Inhibition of recombinant human microsomal MAO-B expressed in baculovirus-infected insect cells using p-tyramine as substrate assessed as H2O2 production at 60 uM pretreated for 15 mins followed by addition of Amplex Red, horseradish peroxidase and substrate measured for 15 mins by fluorimetric method. The note with it: 0.25 h.

The target of series [2] is T2, Amine oxidase [flavin-containing] A (Homo sapiens, UniProt P21397).
T2 sequence (P21397 whole entry): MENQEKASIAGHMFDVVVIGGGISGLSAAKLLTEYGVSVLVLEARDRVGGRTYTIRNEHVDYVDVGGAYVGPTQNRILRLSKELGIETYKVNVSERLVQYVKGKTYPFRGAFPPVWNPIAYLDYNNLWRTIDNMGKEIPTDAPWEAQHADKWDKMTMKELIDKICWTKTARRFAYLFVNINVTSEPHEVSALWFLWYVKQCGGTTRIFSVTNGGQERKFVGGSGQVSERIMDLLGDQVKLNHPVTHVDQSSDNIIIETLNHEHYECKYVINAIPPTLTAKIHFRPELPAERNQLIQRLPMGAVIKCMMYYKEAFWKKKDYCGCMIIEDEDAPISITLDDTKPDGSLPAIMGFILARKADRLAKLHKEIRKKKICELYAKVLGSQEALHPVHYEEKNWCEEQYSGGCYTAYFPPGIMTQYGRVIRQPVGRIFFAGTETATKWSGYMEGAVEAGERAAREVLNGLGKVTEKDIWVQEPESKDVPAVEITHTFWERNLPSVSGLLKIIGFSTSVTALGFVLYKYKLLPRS
The series is described as follows: Inhibition of recombinant human microsomal MAO-A expressed in baculovirus-infected insect cells using p-tyramine as substrate assessed as H2O2 production at 60 uM pretreated for 15 mins followed by addition of Amplex Red, horseradish peroxidase and substrate measured for 15 mins by fluorimetric method. The settings on record: 0.25 h. The method in brief: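 Human MAO-A from microsomes of insect cells infected with recombinant baculovirus, 1.1 µg protein, adjusted to a rate of 165 pmol p-tyramine/min. Inhibitors in 0.05 M sodium phosphate pH 7.4, preincubated 15 min at 37 °C. Reaction started with 200 µM Amplex Red, 1 U/mL HRP and 1 mM p-tyramine. H2O2-derived resorufin fluorescence (ex 545/em 590 nm) read over 15 min at 37 °C, linear phase.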

Series [3] concerns the target T2, Amine oxidase [flavin-containing] A. Kind of series: Inhibition of recombinant human microsomal MAO-A expressed in baculovirus-infected insect cells using p-tyramine as substrate assessed as H2O2 production pretreated for 15 mins followed by addition of Amplex Red, horseradish peroxidase and substrate measured for 15 mins by fluorimetric method.
The species named for the next series is Homo sapiens. Kind of series: Selectivity index, ratio of IC50 for recombinant human microsomal MAO-A to recombinant human microsomal MAO-B.
The target of series [4] is T1, Amine oxidase [flavin-containing] B. Kind of series: Inhibition of recombinant human microsomal MAO-B expressed in baculovirus-infected insect cells using p-tyramine as substrate assessed as H2O2 production pretreated for 15 mins followed by addition of Amplex Red, horseradish peroxidase and substrate measured for 15 mins by fluorimetric method. In kind it is cell-based.

Each structure is given as a SMILES string.

In the case of `COc1ccc(C2=NN3C(=O)C(C)Oc4ccccc4C3C2)cc1` (stereo not given), in series [1], the INH result is “Not Active”. For the same compound, in series [2], the “inhibition (INH)” value is “Not Active”.
Turning to `O=C1COc2ccccc2C2CC(c3ccccc3Cl)=NN12` (stereo not given), the IC50 came out at 55.7 µM in series [3] and 1.32 µM in series [4]. In addition, the Ratio IC50 in the series listed under Homo sapiens amounted to 42.1.
Consider `Cc1ccc(C2=NN3C(=O)COc4ccc(Cl)cc4C3C2)cc1` (stereo not given), for which the IC50 came to 3.9 µM in series [3] and 1.63 µM in series [4]. Besides, in the series listed under Homo sapiens, the Ratio IC50 turned out to be 2.4.
For the compound `COc1ccc(C2=NN3C(=O)COc4ccccc4C3C2)cc1` (stereo not given), the INH result in series [1] was “Not Active”. Further, the “inhibition (INH)” value in series [2] is recorded as “Not Active”.
Take `Cc1ccccc1C1=NN2C(=O)COc3ccccc3C2C1` (stereo not given): the INH result in series [1] is “Not Active”. For the same compound, the “inhibition (INH)” value in series [2] is recorded as “Not Active”.
With `COc1ccc(C2=NN3C(=O)COc4c(Br)cc(Br)cc4C3C2)cc1` (stereo not given), the IC50 in series [3] was determined as 4.76 µM; in series [4], 0.467 µM. The Ratio IC50 in the series filed under Homo sapiens came out at 10.2.
For `CC1Oc2ccccc2C2CC(c3ccc(F)cc3)=NN2C1=O` (stereo not given), in the series filed under Homo sapiens, the Ratio IC50 worked out at 271. In series [4], the IC50 came to 0.221 µM. Further, the “inhibition (INH)” value in series [2] is listed as “Not Active”.
`O=C1COc2ccc(Cl)cc2C2CC(c3ccc(Cl)cc3)=NN12` (stereo not given): the IC50 in series [3] was determined as 4.71 µM; in series [4], 0.504 µM. In addition, in the series filed under Homo sapiens, the Ratio IC50 is 9.3.
`O=C1COc2ccc(Cl)cc2C2CC(c3ccccc3)=NN12` (stereo not given): the Ratio IC50 in the series filed under Homo sapiens was found to be 23.4. Besides, the IC50 in series [4] was found to be 2.57 µM. The “inhibition (INH)” value in series [2] is “Not Active”.
`C#CCN(C)[C@H](C)Cc1ccccc1` [SELEGILINE]: the “inhibition (INH)” value in series [2] was “Not Active”.
Consider `O=C1COc2ccccc2C2CC(c3ccccc3)=NN12` (stereo not given), for which the IC50 worked out at 2.19 µM in series [3] and 2.88 µM in series [4]. In the series listed under Homo sapiens, the Ratio IC50 is 0.8.
`Cc1ccc(C2=NN3C(=O)C(C)Oc4ccccc4C3C2)cc1` (stereo not given): the Ratio IC50 in the series listed under Homo sapiens turned out to be 1.3. Further, in series [4], the IC50 came out at 45.2 µM. Further, the “inhibition (INH)” value in series [2] was “Not Active”.
Regarding `CC1Oc2ccccc2C2CC(c3ccc(Cl)cc3)=NN2C1=O` (stereo not given), the Ratio IC50 in the series filed under Homo sapiens came to 133. The IC50 in series [4] came out at 0.452 µM. Besides, the “inhibition (INH)” value in series [2] is “Not Active”.
As to `CC1Oc2ccccc2C2CC(c3ccccc3)=NN2C1=O` (stereo not given), the Ratio IC50 in the series filed under Homo sapiens turned out to be 1.7. Besides, the IC50 in series [4] amounted to 34.7 µM. For the same compound, the “inhibition (INH)” value in series [2] is recorded as “Not Active”.
In the same order, the values of `CC(C)c1ccc(C2=NN3C(=O)COc4ccccc4C3C2)cc1` (stereo not given) are 17, 3.52 µM and “Not Active”.
In the same order, the values of `O=C1COc2ccc(Cl)cc2C2CC(c3ccccc3F)=NN12` (stereo not given) are 103, 0.584 µM and “Not Active”.
In the same order, the values of `COc1ccc(C2=NN3C(=O)COc4ccc(Cl)cc4C3C2)cc1` (stereo not given) are 22, 2.72 µM and “Not Active”.
Consider `O=C1COc2ccccc2C2CC(c3ccc(Cl)cc3)=NN12` (stereo not given), for which, in series [1], the INH result is recorded as “Not Active”. Further, the IC50 in series [3] came to 53.3 µM. The Ratio IC50 in the series filed under Homo sapiens came out at 0.9.
With `O=C1COc2ccc(Cl)cc2C2CC(c3ccc(F)cc3)=NN12` (stereo not given), the IC50 in series [3] turned out to be 4.65 µM; in series [4], 0.242 µM. Moreover, the Ratio IC50 in the series listed under Homo sapiens worked out at 19.2.
`Cc1ccc(C2=NN3C(=O)COc4ccccc4C3C2)cc1` (stereo not given): the INH entry in series [1] is on record as “Not Active”. In series [2], the “inhibition (INH)” value is “Not Active”.
For the compound `O=C1COc2ccccc2C2CC(c3ccc(F)cc3)=NN12` (stereo not given), in the series filed under Homo sapiens, the Ratio IC50 was 33.7. In addition, in series [4], the IC50 is 1.78 µM. Moreover, in series [2], the “inhibition (INH)” value is listed as “Not Active”.
Regarding `CC1Oc2ccccc2C2CC(c3ccccc3Cl)=NN2C1=O` (stereo not given), the IC50 is 4.05 µM in series [3] and 0.348 µM in series [4]. In addition, the Ratio IC50 in the series filed under Homo sapiens amounted to 11.7.

The IC50 is the concentration needed to halve the response being measured.

For the origin of these results see ChEMBL document CHEMBL3769366, “Novel tricyclic pyrazolo[1,5-d][1,4]benzoxazepin-5(6H)-one: Design, synthesis, model and use as hMAO-B inhibitors” (Bioorg Med Chem, 2016).
